{
  "source": "paper PMC12376068",
  "about": "(Protein Science : A Publication of the Protein Society, 2025)",
  "molecules": {"B1": {"name": "SPAM2‐fluorescein (peptide)", "peptide": "MWSRSDHNLNKFWILHYSANPS", "modifications": "also: fluorescein (position not given here)"}, "B2": {"name": "fluorescein‐labeled SPAM3 (peptide)", "peptide": "MYSSTDHILNKFLILHYALNPT", "modifications": "also: fluorescein (position not given here)"}},
  "key": {"[1]": {"biological_target": "mouse PD-L1 (mPD-L1) on CHO cells (Mus musculus, UniProt Q9EP73)", "sequence (Q9EP73 19-290)": "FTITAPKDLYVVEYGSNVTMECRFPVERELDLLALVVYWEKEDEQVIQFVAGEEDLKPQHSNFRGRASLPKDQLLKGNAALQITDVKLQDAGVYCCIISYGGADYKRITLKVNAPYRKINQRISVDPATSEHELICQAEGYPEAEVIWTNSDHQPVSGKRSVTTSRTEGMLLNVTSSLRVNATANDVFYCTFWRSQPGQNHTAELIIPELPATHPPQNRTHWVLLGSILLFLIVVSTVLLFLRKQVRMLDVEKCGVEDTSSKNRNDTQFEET", "test": "Flow cytometry binding to CHO cells expressing mouse PD-L1", "format": "cell-based", "conditions": "highest concentration tested, 1200 nM (Figure S15E)"}, "hPD-L1": {"biological_target": "hPD-L1 (Homo sapiens, UniProt Q9NZQ7)", "sequence (Q9NZQ7 19-238 limits assumed)": "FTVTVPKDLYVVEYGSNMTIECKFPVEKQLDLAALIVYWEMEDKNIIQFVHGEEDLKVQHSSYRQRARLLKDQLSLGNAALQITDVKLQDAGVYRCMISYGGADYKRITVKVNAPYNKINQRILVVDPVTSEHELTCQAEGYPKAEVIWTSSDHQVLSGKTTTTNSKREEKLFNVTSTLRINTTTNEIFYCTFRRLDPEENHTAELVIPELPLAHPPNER", "test": "Biolayer interferometry", "format": "binding", "procedure,_shortened": "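Extracellular-domain hPD-L1 was expressed in HEK293F cells, Ni-NTA purified and BirA-biotinylated. At 1 μg mL−1 it was loaded onto streptavidin biosensors to 1.4 nm, with PD-L1-free sensors as reference. Association ran 180 s and dissociation 900 s in assay buffer. Sensorgrams were normalized to no-peptide and globally fit to a 1:1 Langmuir model. Duplicates; means and fitting errors reported.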"}, "[2]": {"test": "Peptide solubility and aggregation", "format": "physicochemical", "conditions": "all conditions tested for CD spectroscopy", "procedure,_shortened": "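Lyophilized peptide was reconstituted in phosphate buffer (15 mM pH 6.5 or 50 mM pH 4.5) containing 10–20% MeOH or TFE. Samples were vortexed and sonicated 5 min. Concentration was set by absorbance at 280 nm, using 5500 M−1 cm−1 per Trp and 1490 M−1 cm−1 per Tyr. Absorbance had to stay constant over 20 min to exclude aggregation.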"}, "[3]": {"biological_target": "T1, human PD-L2 (hPD-L2) on CHO cells (Homo sapiens, UniProt Q9BQ51)", "T1 sequence (Q9BQ51 20-273)": "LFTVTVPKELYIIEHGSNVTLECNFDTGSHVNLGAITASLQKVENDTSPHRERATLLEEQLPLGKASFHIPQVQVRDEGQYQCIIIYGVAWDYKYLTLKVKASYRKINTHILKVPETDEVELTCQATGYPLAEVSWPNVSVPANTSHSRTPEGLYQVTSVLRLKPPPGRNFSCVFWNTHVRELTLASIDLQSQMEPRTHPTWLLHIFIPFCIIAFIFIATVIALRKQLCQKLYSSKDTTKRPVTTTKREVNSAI", "test": "Flow cytometry binding to CHO cells expressing human PD-L2", "format": "cell-based", "conditions": "highest concentration tested, 1200 nM (Figure S15E)", "procedure,_shortened": "(§1)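 CHO cells stably transfected with hPD-L2, or MDA-MB-468 cells, were grown in DMEM with 10% heat-inactivated FBS. They were lifted with trypsin-EDTA and resuspended in serum-free medium at 200,000 cells per well. Cells were incubated 1 h at 4°C in the dark with a dilution series of fluorescein-conjugated test peptide in cold 1:1 PBS:SF medium. After three cold-PBS washes, live single-cell fluorescence was read by flow cytometry (488 nm excitation).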"}, "[4]": {"biological_target": "hPD-L1 on the surface of CHO cells (Homo sapiens, UniProt Q9NZQ7)", "sequence (Q9NZQ7 19-290)": "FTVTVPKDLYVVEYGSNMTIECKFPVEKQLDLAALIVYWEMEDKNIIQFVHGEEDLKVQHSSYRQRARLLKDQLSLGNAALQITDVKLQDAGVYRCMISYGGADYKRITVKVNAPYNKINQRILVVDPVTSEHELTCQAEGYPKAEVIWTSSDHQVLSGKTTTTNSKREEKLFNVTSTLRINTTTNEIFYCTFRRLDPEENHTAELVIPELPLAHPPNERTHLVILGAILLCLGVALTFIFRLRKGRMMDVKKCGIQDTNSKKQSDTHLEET", "test": "Flow cytometry binding to CHO hPD-L1 cells", "format": "cell-based", "conditions": "flow cytometry (Figure S15D)"}, "[5]": {"conditions": "cited from earlier work"}, "[6]": {"test": "Far-UV CD thermal denaturation", "format": "physicochemical", "conditions": "pH 6.5, 0-90°C", "procedure,_shortened": "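Peptide was prepared in PB/MeOH 80:20 (15 mM PB pH 6.5 or 50 mM pH 4.5) at 17–70 μM, set by UV absorbance, in a 0.1 cm quartz cuvette. Far-UV spectra were taken at 190–270 nm, averaged over eight scans, with solvent blank subtracted. The ramp ran 0–90°C at 45°C per hour under nitrogen. Melts used molar ellipticity at 220 or 222 nm; first-derivative maxima gave transitions.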"}, "PD-1/hPD-L1 interaction": {"biological_target": "PD-1/hPD-L1 interaction (Homo sapiens, UniProt Q9NZQ7)", "sequence (Q9NZQ7 19-290)": "as above", "test": "PD-L1 T-cell reactivation assay", "format": "cell-based", "conditions": "5 μM peptide, 6 h at 37 °C, Bio-Glo luminescence, RLU relative to vehicle"}, "MDA-MB-468 cells": {"tested_on": "MDA-MB-468 cells", "test": "Flow cytometry binding to hPD-L1-negative MDA-MB-468 cells", "format": "cell-based, human", "conditions": "SPAM2-fluorescein dilution series", "procedure,_shortened": "as §1"}, "[7]": {"biological_target": "human PD‐L1 stably expressed on CHO cells (human, UniProt Q9NZQ7 19-290)", "sequence (Q9NZQ7 19-290)": "as above", "test": "flow cytometry on cells"}},
  "note": "Bridge positions count the residues as written; N and C are the ends. Square brackets hold non-standard residues; d marks the D form. Ends that are not written are not given here. I, II: the chains in the order shown. propargylglycine(fluorescein) = propargylglycine labeled with fluorescein azide by click chemistry; PEG10 = NCCOCCOCCOCCOCCOCCOCCOCCOCCOCCOCCC(=O)O",
  "data": [
    {"molecule": "I: MYSSTDHILNKFLILHYALNPT[PEG10]K-NH2 / II: MYSSTDHILNKFLILHYALNPT[PEG10] (amide I:24-II:C) [SPAM4]", "values": [
      {"measurement": "binding to CHO-mPD-L1 cells", "setting": "[1]", "result": "no binding"},
      {"measurement": "koff", "setting": "hPD-L1", "result": "0.000219 ± 4e-06", "unit": "s⁻¹"},
      {"measurement": "kon", "setting": "hPD-L1", "result": "2.23e+06 ± 110000", "unit": "M⁻¹ s⁻¹"},
      {"measurement": "solubility", "setting": "[2]", "result": "low solubility"},
      {"measurement": "binding to CHO-hPD-L2 cells", "setting": "[3]", "result": "no binding"}
    ]},
    {"molecule": "MALPIFSNTYLSHTDLKNYHILGSSSSGS [SPAM3 scrambled]", "values": [
      {"measurement": "binding of sequence-scrambled peptides to CHO-hPD-L1 cells", "setting": "[4]", "result": "no significant binding"}
    ]},
    {"molecule": "MPIFLDHILNKFWILHYA-NH2 [SPAM]", "values": [
      {"measurement": "serum stability (ex vivo)", "setting": "[5]; ref Kamalinia et al., 2020", "result": "acceptable serum stability"},
      {"measurement": "koff", "setting": "hPD-L1", "result": "0.049 ± 0.0009", "unit": "s⁻¹"},
      {"measurement": "kon", "setting": "hPD-L1", "result": "1.41e+06 ± 30000", "unit": "M⁻¹ s⁻¹"},
      {"measurement": "Kd", "setting": "hPD-L1; K D by BLI, BLI, mean of duplicate", "result": "38 ± 1", "unit": "nM"},
      {"measurement": "temperature above which irreversible aggregation occurs in thermal denaturation", "setting": "[6]", "result": "above 50 °C"}
    ]},
    {"molecule": "MSLANYNWSHPSRKDNIHWSLFGSSSSGS [SPAM2 scrambled]", "values": [
      {"measurement": "binding of sequence-scrambled peptides to CHO-hPD-L1 cells", "setting": "[4]", "result": "no significant binding"}
    ]},
    {"molecule": "MWSRSDHNLNKFWILHYSANPS-NH2 [SPAM2]", "values": [
      {"measurement": "signal restored in T-cell reactivation assay", "setting": "PD-1/hPD-L1 interaction", "result": "more than 50%"},
      {"measurement": "koff", "setting": "hPD-L1", "result": "0.00264 ± 2e-05", "unit": "s⁻¹"},
      {"measurement": "kon", "setting": "hPD-L1", "result": "8.78e+06 ± 210000", "unit": "M⁻¹ s⁻¹"}
    ]},
    {"molecule": "MYSSTDHILNKFLILHYALNPT-NH2 [SPAM3]", "values": [
      {"measurement": "koff", "setting": "hPD-L1", "result": "0.00146 ± 1e-05", "unit": "s⁻¹"},
      {"measurement": "kon", "setting": "hPD-L1", "result": "5.78e+06 ± 80000", "unit": "M⁻¹ s⁻¹"}
    ]},
    {"molecule": "SGQYASYHCWCWRDPGRSGGSK [TPP-1, reference compound]", "values": [
      {"measurement": "serum stability", "setting": "[5]; ref Hu et al., 2019", "result": "poor serum stability"}
    ]},
    {"molecule": "SPAM2‐fluorescein: SPAM2 with C-terminal propargylglycine labeled with fluorescein azide by click chemistry (MWSRSDHNLNKFWILHYSANPS-{propargylglycine(fluorescein)}; also: fluorescein azide attached by click chemistry)", "values": [
      {"measurement": "labeling of hPD-L1-negative cells", "setting": "MDA-MB-468 cells", "result": "no concentration‐dependent labeling"}
    ]},
    {"molecule": "B1", "values": [
      {"measurement": "Kd", "setting": "[7]", "result": 15.3, "unit": "nM"}
    ]},
    {"molecule": "B2", "values": [
      {"measurement": "Kd", "setting": "[7]", "result": 5.15, "unit": "nM"}
    ]}
  ]
}
